Assays:
[1] = Prodrug conversion in dog primary hepatocytes assessed as 2'-deoxy-2'-spirooxetane uridine triphosphate level per million cells at 62.5 uM after 24 hrs using radiolabelled compound by LC-MS/MS analysis; type: ADME, cell-based, Canis lupus familiaris, Hepatocyte
Method in brief: (§1)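 Study A: fresh primary hepatocyte cultures from mouse, rat, dog and human incubated with tritiated prodrug at 2 or 62.5 µM for 4 or 24 h. Triphosphate in cell lysates reported as pmol/million hepatocytes. Duplicate or single measurements.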

Hepatocyte [2] = experiment: Drug metabolism in human primary hepatocyte supernatant assessed as 1-[(4aR,6R,7R,7aR)-2-hydroxy-2-oxidodihydro-4H-spiro[furo[3,2-d][1,3,2]dioxaphosphinine-7,2'-oxetan]-6-yl]pyrimidine-2,4(1H,3H)-dione formation at 2 to 62.5 uM after 4 to 24 hrs using radiolabelled compound by HPLC analysis; type: ADME, cell-based; conditions: hepatocytes
Method in brief: (§2)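 Fresh primary hepatocyte cultures incubated with tritiated prodrug (5'-[3H]) at 2 and 62.5 µM for 4 and 24 h. Supernatants taken after protein precipitation and profiled by HPLC with radioactivity detection. Cell lysates profiled for metabolites by radio-LC. Cyclic monophosphate also measured by LC/MS/MS.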

Hepatocyte [3] = experiment: Drug metabolism in rat primary hepatocytes assessed as ((4R,5R,7R,8R)-5-(2,4-dioxo-3,4-dihydropyrimidin-1(2H)-yl)-8-hydroxy-1,6-dioxaspiro[3.4]octan-7-yl)methyl dihydrogen phosphate formation at 2 to 62.5 uM after 24 hrs using radiolabeled compound by LC-MS/MS analysis; type: ADME, cell-based; method in brief: as §2
Hepatocyte [4] = experiment: Drug metabolism in mouse primary hepatocyte supernatant assessed as 1-((4R,5R,7R,8R)-8-hydroxy-7-(hydroxymethyl)-1,6-dioxaspiro[3.4]octan-5-yl)pyrimidine-2,4(1H,3H)-dione formation at 2 to 62.5 uM after 4 to 24 hrs using radiolabeled compound by HPLC analysis; type: ADME, cell-based; conditions: hepatocytes; method in brief: as §2
[5] = Stability in dog primary hepatocytes assessed as parent compound level at 2 to 62.5 uM after 4 hrs using radiolabeled compound by LC-MS/MS analysis; type: ADME, cell-based, Canis lupus familiaris, Hepatocyte; method in brief: as §2
[6] = Prodrug conversion in dog primary hepatocytes assessed as 2'-deoxy-2'-spirooxetane uridine triphosphate level per million cells at 2 uM after 24 hrs using radiolabelled compound by LC-MS/MS analysis; type: ADME, cell-based, Canis lupus familiaris, Hepatocyte; method in brief: as §1
[7] = Half life in rat liver at 50 mg/kg, po; type: ADME, organism-based
Method in brief: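 Single oral dose of 50 mg/kg in 20% HP-β-cyclodextrin. Prodrug and triphosphate measured in plasma and liver over time (tlast 6–30 h). Half-life, Cmax, tmax and AUC0-last derived; liver/plasma ratio taken from AUC0-last. Prodrug data pooled from two independent studies.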

[8] = Stability in human HuH7 cells assessed as parent compound level at 100 uM incubated for 96 hrs by LC-MS analysis; type: ADME, cell-based; conditions: huh-7, 96 h
Method in brief: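 Huh-7 replicon-containing cells incubated 96h with prodrug at 100µM; cell lysates analysed by LC-MS for triphosphate and remaining unmetabolised prodrug.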

Hepatitis C virus [9] = experiment: Antiviral activity against HCV genotype 1a infected in homozygous cDNA-uPA chimeric SCID mouse bearing humanized hepatocytes assessed as change in HCV RNA level in serum at 50 mg/kg, po bid administered through gavage for 7 days by RT-PCR method; type: functional, Hepacivirus hominis, subtype 1a, Hepatocyte
Method in brief: (§3)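 Male chimeric SCID cDNA-uPA+/+ mice with human hepatocyte liver (≥70% replacement by blood human albumin) and serum HCV RNA >1.0×10^6 copies/mL the week before dosing. Oral gavage for 7 days in 20% HP-β-CD, 50-200 mg/kg QD or BID. Serum sampled pre-dose on days 1, 2, 3, 5 and 7. Real-time PCR; mean change in log10 copies/mL, day 7 vs day 1 pre-dose.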

Liver [10] = experiment: AUC (0 to last) in rat liver at 50 mg/kg, po; type: ADME, organism-based; conditions: in vivo
Method in brief: (§4)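 Oral dose 50 mg/kg, formulated in 20% HP-β-cyclodextrin. Prodrug and triphosphate were measured in plasma and liver (ng/mL or ng/g). Parameters derived were Cmax, tmax, AUC0-last, AUC0-inf and t1/2. Some prodrug data come from two independent studies.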

Hepatocyte [11] = experiment: Drug metabolism in human hepatocytes assessed as ((4R,5R,7R,8R)-5-(2,4-dioxo-3,4-dihydropyrimidin-1(2H)-yl)-8-hydroxy-1,6-dioxaspiro[3.4]octan-7-yl)methyl dihydrogen phosphate formation in presence of pan-PDE inhibitor ibudilast by LC-MS/MS analysis; type: ADME, cell-based
Hepatocyte [12] = experiment: Prodrug conversion in human hepatocytes assessed as 2'-deoxy-2'-spirooxetane uridine triphosphate formation in presence of PDE5 inhibitor sildenafil by LC-MS/MS analysis; type: ADME, cell-based
Liver [13] = experiment: Tlast in mouse liver at 50 mg/kg, po; type: ADME, organism-based; conditions: in vivo
Method in brief: (§5)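 Single oral dose of 50 mg/kg formulated in 20% HP-β-cyclodextrin. Prodrug and its triphosphate were measured in plasma and liver (ng/mL or ng/g) over time, and Cmax, tmax, AUC, tlast and t1/2 were derived. For some analytes, data from two independent studies are reported.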

[14] = AUC (0 to infinity) in dog plasma at 50 mg/kg, po; type: ADME, organism-based, Canis lupus familiaris; set-up: dose 50 mg/kg, time infinity, route oral; method in brief: as §4
Hepatocyte [15] = experiment: Prodrug conversion in rat cryopreserved hepatocytes assessed as 2'-deoxy-2'-spirooxetane uridine triphosphate level per million cells at 10 uM after 24 hrs by LC-MS/MS analysis; type: ADME, cell-based
Method in brief: (§6)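 Plated cryopreserved hepatocytes (study B) incubated with 10 µM unlabeled prodrug for 2, 8 or 24 h. Triphosphate measured in cell lysates and expressed as pmol/million hepatocytes. Quantification limit 2 ng/10^6 cells.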

Liver [16] = experiment: Tlast in dog liver assessed as 2'-deoxy-2'-spirooxetane uridine triphosphate at 50 mg/kg, po; type: ADME, organism-based, Canis lupus familiaris; conditions: in vivo; method in brief: as §5
Hepatitis C virus [17] = experiment: Antiviral activity against HCV genotype 1a infected in homozygous cDNA-uPA chimeric SCID mouse bearing humanized hepatocytes assessed as change in HCV RNA level in serum at 100 mg/kg, po qd administered through gavage for 7 days by RT-PCR method; type: functional, Hepacivirus hominis, subtype 1a, Hepatocyte; method in brief: as §3
Hepatocyte [18] = experiment: Drug metabolism in human hepatocytes assessed as ((4R,5R,7R,8R)-5-(2,4-dioxo-3,4-dihydropyrimidin-1(2H)-yl)-8-hydroxy-1,6-dioxaspiro[3.4]octan-7-yl)methyl dihydrogen phosphate formation in presence of PDE4 inhibitor rolipram by LC-MS/MS analysis; type: ADME, cell-based
Hepatocyte [19] = experiment: Drug metabolism in human hepatocytes assessed as ((4R,5R,7R,8R)-5-(2,4-dioxo-3,4-dihydropyrimidin-1(2H)-yl)-8-hydroxy-1,6-dioxaspiro[3.4]octan-7-yl)methyl dihydrogen phosphate formation in presence of PDE5 inhibitor sildenafil by LC-MS/MS analysis; type: ADME, cell-based
Hepatocyte [20] = experiment: Prodrug conversion in rat cryopreserved hepatocytes assessed as 2'-deoxy-2'-spirooxetane uridine triphosphate level per million cells at 10 uM after 8 hrs by LC-MS/MS analysis; type: ADME, cell-based; method in brief: as §6
Liver [21] = experiment: Tlast in rat liver at 50 mg/kg, po; type: ADME, organism-based; conditions: in vivo; method in brief: as §5
Hepatocyte [22] = experiment: Drug metabolism in human hepatocytes assessed as ((4R,5R,7R,8R)-5-(2,4-dioxo-3,4-dihydropyrimidin-1(2H)-yl)-8-hydroxy-1,6-dioxaspiro[3.4]octan-7-yl)methyl dihydrogen phosphate formation in presence of pan-CYP inhibitor 1-ABT by LC-MS/MS analysis; type: ADME, cell-based
Liver [23] = experiment: Tmax in mouse liver assessed as 2'-deoxy-2'-spirooxetane uridine triphosphate at 50 mg/kg, po; type: ADME, organism-based; conditions: in vivo; method in brief: as §5
Liver [24] = experiment: AUC (0 to infinity) in mouse liver assessed as 2'-deoxy-2'-spirooxetane uridine triphosphate at 50 mg/kg, po; type: ADME, organism-based; set-up: dose 50 mg/kg, time infinity, route oral; conditions: in vivo; method in brief: as §4

With `[3H]C1O[P@](=O)(OC(C)C)O[C@@H]2[C@@H]1O[C@@H](n1ccc(=O)[nH]c1=O)[C@@]21CCO1` (some centres undefined) the Drug metabolism [1] was 0.11 pmol, the Drug metabolism (Hepatocyte [2]) was “metabolite_detected” and the Drug metabolism (Hepatocyte [3]) was “metabolite_detected”. For the same compound, the Drug metabolism (Hepatocyte [4]) was “metabolite_detected”, the Stability [5] was “Stable” and the Drug metabolism [6] was 0.007 pmol.

For `CC(C)O[P@@]1(=O)OC[C@H]2O[C@@H](n3ccc(=O)[nH]c3=O)[C@@]3(CCO3)[C@@H]2O1`, the half-life [7] was 5.3 h, the Stability [8] was “Stable” and the Activity (Hepatitis C virus [9]) was -0.45. The AUClast (Liver [10]) was 2489 ng·h/g, the Drug metabolism (Hepatocyte [11]) was “metabolite_detected” and the Drug metabolism (Hepatocyte [12]) was “metabolite_notdetected”. For the same compound, the Tlast (Liver [13]) was 6 h, the AUC(0-inf) [14] was 29100 ng·h/mL and the Drug metabolism (Hepatocyte [15]) was 0.231 pmol. For the same compound, the Tlast (Liver [16]) was 24 h, the Activity (Hepatitis C virus [17]) was -0.83 and the Drug metabolism (Hepatocyte [18]) was “metabolite_detected”. For the same compound, the Drug metabolism (Hepatocyte [19]) was “metabolite_notdetected”, the Drug metabolism (Hepatocyte [20]) was 0.308 pmol and the Tlast (Liver [21]) was 6 h. For the same compound, the Drug metabolism (Hepatocyte [22]) was “metabolite_notdetected”, the Tmax (Liver [23]) was 2 h and the AUC (Liver [24]) was 129396 ng·h/g.

Source: ChEMBL document CHEMBL3826882, “Discovery of 1-((2R,4aR,6R,7R,7aR)-2-Isopropoxy-2-oxidodihydro-4H,6H-spiro[furo[3,2-d][1,3,2]dioxaphosphinine-7,2'-oxetan]-6-yl)pyrimidine-2,4(1H,3H)-dione (JNJ-54257099), a 3'-5'-Cyclic Phosphate Ester Prodrug of 2'-Deoxy-2'-Spirooxetane Uridine Triphosphate Useful for HCV Inhibition” (J Med Chem, 2016)
